16 compounds from ChEMBL document CHEMBL1133558, “Structural determinants of AMPA agonist activity in analogues of 2-amino-3-(3-carboxy-5-methyl-4-isoxazolyl)propionic acid: synthesis and pharmacology” (J Med Chem, 2000) can be followed below.

In test [1] the target is T1, Glutamate receptor ionotropic, AMPA (Rattus norvegicus, UniProt P19490+P19491+P19492+P19493). Description: Inhibition of [3H]AMPA binding to rat brain membranes. It counts as cell membranes, Membrane.
Test [2] addresses Glutamate receptor ionotropic, kainate. Briefly: Inhibition of [3H]-Kainic acid binding to rat brain membranes. It counts as cell membranes, Membrane.
Test [3] concerns the target Glutamate NMDA receptor. Description: Inhibition of [3H]CPP binding to rat brain membranes. Format: cell membranes, Membrane.
In test [4] the target is Glutamate receptor ionotropic, NMDA (Rattus norvegicus). Description: Tested in vitro for the antagonistic activity electrophysiologically against NMDA using rat cortical wedge preparation.
The target of test [5] is T1, Glutamate receptor ionotropic, AMPA. Description: Agonistic activity electrophysiologically against AMPA using rat cortical wedge preparation. Format: functional.
In test [6] the target is Glutamate NMDA receptor. Briefly: Tested in vitro for the antagonistic activity electrophysiologically against NMDA using rat cortical wedge preparation. It counts as functional. In a few lines: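 Rat cortical wedge preparation. The cortex was superfused with Mg²⁺-free Krebs buffer and the corpus callosum with Mg²⁺- and Ca²⁺-free Krebs buffer, at 25 °C. Compounds were added to the cortical superfusate, and the potential difference between the electrodes was recorded on a chart recorder.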

As a reminder, the IC50 is the concentration that gives 50% inhibition. Lower therefore signals greater potency in that assay. Usually EC50 stands for the concentration needed to bring the measured effect to its halfway point. High values mean weaker potency, low ones greater potency.

In the case of `CCOc1noc(C(=O)O)c1C/N=c1\c(O)c(O)c1=N`, the IC50 in test [1] was more than 100 µM; in test [2], more than 100 µM; on Glutamate NMDA receptor [3], 76 µM; in test [4] it was 603 µM.
Consider `CCCCOc1noc(C(=O)O)c1CC(N)C(=O)O` (centres undefined), for which the EC50 in test [5] amounted to 406 µM. In addition, the half-maximal inhibitory concentration (IC50) (in test [1]; in test [2]; on Glutamate NMDA receptor [3]) was more than 100 µM each time.
Consider `CCOc1noc(C(=O)O)c1CC(N)C(=O)O` (centres undefined), for which the EC50 in test [5] is 4.8 µM. The IC50 in test [1] was 1 µM; in test [2], more than 100 µM; at Glutamate NMDA receptor [3], more than 100 µM.
Turning to `CC(C)Oc1noc(C(=O)O)c1CC(N)C(=O)O` (centres undefined), the midpoint of the response in test [5], the EC50, lay at 37 µM. In addition, the IC50 in test [1] is 5.5 µM; in test [2], more than 100 µM; at Glutamate NMDA receptor [3] it was more than 100 µM.
In test [5], `NC(Cc1c(OCc2ccccc2)noc1C(=O)O)C(=O)O` (centres undefined) gave an EC50 of more than 1000 µM. Also, the IC50 (in test [1]; in test [2]; at Glutamate NMDA receptor [3]) was more than 100 µM throughout.
`CCOc1noc(-c2nc[nH]n2)c1CC(N)C(=O)O` (centres undefined) registered an EC50 in test [5] of more than 100 µM. In addition, the IC50 (in test [1]; in test [2]; on Glutamate NMDA receptor [3]) was more than 100 µM in each case.
For the compound `CCn1oc(C(=O)O)c(CC(N)C(=O)O)c1=O` (centres undefined), the EC50 in test [5] is more than 500 µM. Also, the IC50 (in test [1]; in test [2]; on Glutamate NMDA receptor [3]) was more than 100 µM in each case.
In test [5], `CCCOc1noc(C(=O)O)c1CC(N)C(=O)O` (centres undefined) gave a 50% effective concentration (EC50) of 79 µM. The IC50 was 14 µM in test [1], more than 100 µM in test [2] and more than 100 µM at Glutamate NMDA receptor [3].
In test [5], `C=CCOc1noc(C(=O)O)c1CC(N)C(=O)O` (centres undefined) came in with an EC50 of 40 µM. Besides, the IC50 in test [1] was 7.2 µM; in test [2], more than 100 µM; on Glutamate NMDA receptor [3], more than 100 µM.
Take `CCCCCOc1noc(C(=O)O)c1CC(N)C(=O)O` (centres undefined): it took 1000 µM to reach a half-maximal effect in test [5] (EC50). Besides, the IC50 (in test [1]; in test [2]; on Glutamate NMDA receptor [3]) was more than 100 µM throughout.
Take `NC(Cc1c(C(=O)O)on(Cc2ccccc2)c1=O)C(=O)O` (centres undefined): the IC50 was more than 100 µM in test [1], more than 100 µM in test [2], more than 100 µM at Glutamate NMDA receptor [3] and 704 µM against Glutamate NMDA receptor [6].
For the compound `Cn1oc(C(=O)O)c(CC(N)C(=O)O)c1=O` (centres undefined), the concentration for a half-maximal effect (EC50) in test [5] is more than 1000 µM. Further, the IC50 (in test [1]; in test [2]; on Glutamate NMDA receptor [3]) was more than 100 µM throughout.
Take `C/C=C/COc1noc(C(=O)O)c1CC(N)C(=O)O` (centres undefined): in test [5], the EC50 turned out to be 500 µM. The IC50 (in test [1]; in test [2]; at Glutamate NMDA receptor [3]) was more than 100 µM each time.
`COc1noc(C(=O)O)c1CC(N)C(=O)O` (centres undefined) registered an EC50 in test [5] of 1.2 µM. Further, the IC50 in test [1] was 0.11 µM; in test [2] it was more than 100 µM; at Glutamate NMDA receptor [3], more than 100 µM.
`NC(Cc1c(O)noc1C(=O)O)C(=O)O` (centres undefined) displayed an EC50 in test [5] of more than 1000 µM. Moreover, the IC50 (in test [1]; in test [2]; at Glutamate NMDA receptor [3]) was more than 100 µM in each case.
`CCOc1noc(-c2nn[nH]n2)c1CC(N)C(=O)O` (centres undefined): in test [5], the EC50 stood at 2000 µM. Further, the IC50 (in test [1]; in test [2]; at Glutamate NMDA receptor [3]) was more than 100 µM in each case.
